Assay results from ChEMBL document CHEMBL3526129, “Species differences in tissue distribution and enzyme activities of arylacetamide deacetylase in human, rat, and mouse” (Drug Metab Dispos, 2012).

Assays:
[1] = molecular target: T1, Arylacetamide deacetylase (Mus musculus, UniProt Q99PG0); assay: Ratio Vmax to Km in mouse recombinant AADAC; assay type: ADME
T1 sequence (Q99PG0 whole entry): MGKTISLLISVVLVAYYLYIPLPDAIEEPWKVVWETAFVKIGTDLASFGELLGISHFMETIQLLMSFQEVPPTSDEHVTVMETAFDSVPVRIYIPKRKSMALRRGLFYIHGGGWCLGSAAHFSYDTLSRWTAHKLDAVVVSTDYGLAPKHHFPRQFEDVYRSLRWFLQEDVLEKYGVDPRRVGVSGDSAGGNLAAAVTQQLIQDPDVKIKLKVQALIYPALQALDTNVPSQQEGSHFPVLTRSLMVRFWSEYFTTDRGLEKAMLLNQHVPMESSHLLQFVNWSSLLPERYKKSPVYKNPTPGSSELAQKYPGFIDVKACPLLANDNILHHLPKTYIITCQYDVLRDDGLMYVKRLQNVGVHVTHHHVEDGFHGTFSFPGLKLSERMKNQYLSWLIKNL

[2] = tested on: Liver microsome; assay: Intrinsic clearance in human Liver microsome at 0.05 to 4 mM; assay type: ADME; conditions: microsomes, 4000 µM
Method in brief: (§1)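 Phenacetin hydrolysis by tissue microsomes: 0.05–4 mM phenacetin with 0.4 mg/ml microsomal protein in 100 mM potassium phosphate (pH 7.4). p-Phenetidine formation was read within its linear time range. CLint was Vmax/Km, or the initial slope of velocity vs substrate when Km was high. Triplicate determinations. Human liver pooled (n=50), jejunum pooled (n=10), kidney and lung single donors.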

[3] = Intrinsic clearance in human jejunum microsome at 0.05 to 4 mM; assay type: ADME; conditions: jejunum microsomes; method in brief: as §1
[4] = Intrinsic clearance in human kidney microsome at 0.05 to 4 mM; assay type: ADME; conditions: microsomes, 4000 µM; method in brief: as §1
[5] = Intrinsic clearance in human lung microsome at 0.05 to 4 mM; assay type: ADME; conditions: microsomes, 4000 µM; method in brief: as §1
[6] = Intrinsic clearance in rat Liver microsome at 0.05 to 4 mM; assay type: ADME; conditions: liver microsomes, read-out: CLH; method in brief: as §1
[7] = Intrinsic clearance in rat jejunum microsome at 0.05 to 4 mM; assay type: ADME; conditions: jejunum microsomes
[8] = Intrinsic clearance in rat kidney microsome at 0.05 to 4 mM; assay type: ADME; conditions: kidney microsomes; method in brief: as §1
[9] = Intrinsic clearance in rat lung microsome at 0.05 to 4 mM; assay type: ADME; conditions: lung microsomes
[10] = Intrinsic clearance in mouse Liver microsome at 0.05 to 4 mM; assay type: ADME; conditions: liver microsomes, read-out: CLH; method in brief: as §1
[11] = Intrinsic clearance in mouse jejunum microsome at 0.05 to 4 mM; assay type: ADME; conditions: jejunum microsomes
[12] = Intrinsic clearance in mouse kidney microsome at 0.05 to 4 mM; assay type: ADME; conditions: kidney microsomes; method in brief: as §1
[13] = molecular target: T2, Arylacetamide deacetylase (Homo sapiens, UniProt P22760); assay: Ratio Vmax to Km in human recombinant AADAC; assay type: ADME
T2 sequence (P22760 whole entry): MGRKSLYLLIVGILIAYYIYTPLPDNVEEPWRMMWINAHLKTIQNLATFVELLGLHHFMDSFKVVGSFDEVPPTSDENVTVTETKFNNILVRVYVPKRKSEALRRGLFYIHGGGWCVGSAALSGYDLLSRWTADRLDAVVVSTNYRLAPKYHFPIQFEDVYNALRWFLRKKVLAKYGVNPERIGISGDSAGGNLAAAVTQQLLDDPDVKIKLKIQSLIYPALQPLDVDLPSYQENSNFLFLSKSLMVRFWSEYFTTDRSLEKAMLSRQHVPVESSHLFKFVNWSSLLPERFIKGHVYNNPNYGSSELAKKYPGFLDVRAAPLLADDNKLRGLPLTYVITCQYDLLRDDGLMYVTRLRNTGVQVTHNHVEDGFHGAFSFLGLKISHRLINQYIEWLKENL

[14] = molecular target: T3, Arylacetamide deacetylase (Rattus norvegicus, UniProt Q9QZH8); assay: Ratio Vmax to Km in rat recombinant AADAC; assay type: ADME
T3 sequence (Q9QZH8 whole entry): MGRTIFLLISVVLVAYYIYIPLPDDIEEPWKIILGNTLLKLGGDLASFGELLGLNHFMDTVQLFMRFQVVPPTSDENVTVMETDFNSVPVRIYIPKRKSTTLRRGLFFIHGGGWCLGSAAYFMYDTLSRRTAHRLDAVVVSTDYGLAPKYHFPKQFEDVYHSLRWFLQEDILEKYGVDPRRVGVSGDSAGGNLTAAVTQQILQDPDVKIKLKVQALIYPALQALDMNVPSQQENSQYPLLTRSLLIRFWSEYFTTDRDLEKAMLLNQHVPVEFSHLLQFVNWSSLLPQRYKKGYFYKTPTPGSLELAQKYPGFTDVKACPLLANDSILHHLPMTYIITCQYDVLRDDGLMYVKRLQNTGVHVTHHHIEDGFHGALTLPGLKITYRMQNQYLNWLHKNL

[15] = Intrinsic clearance in human Liver microsome at 0.05 to 1 mM; assay type: ADME; conditions: liver microsomes, read-out: CLH
[16] = Intrinsic clearance in human jejunum microsome at 0.05 to 1 mM; assay type: ADME; conditions: jejunum microsomes
[17] = Intrinsic clearance in mouse Liver microsome at 0.05 to 1 mM; assay type: ADME; conditions: liver microsomes, read-out: CLH
[18] = molecular target: T2, Arylacetamide deacetylase; assay: Inhibition of human recombinant AADAC
[19] = molecular target: T2, Arylacetamide deacetylase; assay: Inhibition of AADAC in human liver microsome
[20] = molecular target: T2, Arylacetamide deacetylase; assay: Inhibition of AADAC in human jejunum microsome
Method in brief: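 Flutamide hydrolysis to FLU-1 by pooled human jejunum (n = 10) or single-donor human renal microsomes at 0.4 mg/ml in 100 mM potassium phosphate (pH 7.4). Flutamide was 0.005–0.75 mM (jejunum) or 0.025–0.75 mM (kidney). Kinetics were fitted to the substrate inhibition equation, combined with Michaelis-Menten for jejunum. Triplicate determinations.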

[21] = substrate: CCOc1ccc(NC(C)=O)cc1; assay: Activity of AADAC in human lung microsome; assay type: ADME
Method in brief: (§2)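 Hydrolase activity of tissue microsomes in 0.2 ml mixtures of 100 mM potassium phosphate (pH 7.4). Microsomal protein: 0.4 mg/ml for flutamide (0.025–0.75 mM) and phenacetin (0.05–4 mM); 0.5 mg/ml for rifampicin (0.005–1 mM). Products measured were FLU-1, p-phenetidine and 25-deacetylrifampicin, within linear ranges. Three independent experiments.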

[22] = substrate: CCOc1ccc(NC(C)=O)cc1; assay: (§3) Activity of human recombinant AADAC; assay type: ADME
Method in brief: (§4)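 Sf21 insect cells were infected with baculovirus carrying intact human, rat or mouse AADAC, harvested after 7 days, and homogenized by freeze-thaw. Homogenate was incubated in 100 mM potassium phosphate (pH 7.4). Flutamide (0.025–0.75 mM) used 0.4 mg/ml; phenacetin (0.05–4 mM) used 0.4 mg/ml for human and 0.2 mg/ml for rat or mouse; rifampicin (0.005–1 mM) used 0.5 mg/ml. Activity was normalized to immunoblot-derived AADAC expression units. Triplicate determinations.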

[23] = substrate: CO[C@H]1/C=C/O[C@@]2(C)Oc3c(C)c(O)c4c(O)c(c(/C=N/N5CCN(C)CC5)c(O)c4c3C2=O)NC(=O)/C(C)=C\C=C\[C@H](C)[C@H](O)[C@@H](C)[C@@H](O)[C@@H](C)[C@H](OC(C)=O)[C@@H]1C; assay: as §3; assay type: ADME; method in brief: as §4
[24] = substrate: CCOc1ccc(NC(C)=O)cc1; assay: (§5) Activity of AADAC in human liver microsome; assay type: ADME; method in brief: as §2
[25] = substrate: CO[C@H]1/C=C/O[C@@]2(C)Oc3c(C)c(O)c4c(O)c(c(/C=N/N5CCN(C)CC5)c(O)c4c3C2=O)NC(=O)/C(C)=C\C=C\[C@H](C)[C@H](O)[C@@H](C)[C@@H](O)[C@@H](C)[C@H](OC(C)=O)[C@@H]1C; assay: as §5; assay type: ADME; method in brief: as §2
[26] = substrate: CCOc1ccc(NC(C)=O)cc1; assay: (§6) Activity of AADAC in human jejunum microsome; assay type: ADME; method in brief: as §2
[27] = substrate: CO[C@H]1/C=C/O[C@@]2(C)Oc3c(C)c(O)c4c(O)c(c(/C=N/N5CCN(C)CC5)c(O)c4c3C2=O)NC(=O)/C(C)=C\C=C\[C@H](C)[C@H](O)[C@@H](C)[C@@H](O)[C@@H](C)[C@H](OC(C)=O)[C@@H]1C; assay: as §6; assay type: ADME; method in brief: as §2
[28] = substrate: CCOc1ccc(NC(C)=O)cc1; assay: Activity of AADAC in human kidney microsome; assay type: ADME; method in brief: as §2
[29] = substrate: CCOc1ccc(NC(C)=O)cc1; assay: Activity of AADAC in mouse lung microsome; assay type: ADME; method in brief: as §2
[30] = substrate: CCOc1ccc(NC(C)=O)cc1; assay: Activity of mouse recombinant AADAC; assay type: ADME; method in brief: as §4
[31] = substrate: CCOc1ccc(NC(C)=O)cc1; assay: Activity of AADAC in mouse liver microsome; assay type: ADME; method in brief: as §2
[32] = substrate: CCOc1ccc(NC(C)=O)cc1; assay: Activity of AADAC in mouse jejunum microsome; assay type: ADME; method in brief: as §2
[33] = substrate: CCOc1ccc(NC(C)=O)cc1; assay: Activity of AADAC in mouse kidney microsome; assay type: ADME; method in brief: as §2
[34] = substrate: CCOc1ccc(NC(C)=O)cc1; assay: Activity of rat recombinant AADAC; assay type: ADME; method in brief: as §4
[35] = substrate: CCOc1ccc(NC(C)=O)cc1; assay: Activity of AADAC in rat liver microsome; assay type: ADME; method in brief: as §2
[36] = substrate: CCOc1ccc(NC(C)=O)cc1; assay: Activity of AADAC in rat jejunum microsome; assay type: ADME; method in brief: as §2
[37] = substrate: CCOc1ccc(NC(C)=O)cc1; assay: Activity of AADAC in rat kidney microsome; assay type: ADME; method in brief: as §2
[38] = substrate: CCOc1ccc(NC(C)=O)cc1; assay: Activity of AADAC in rat lung microsome; assay type: ADME; method in brief: as §2

## CCOc1ccc(NC(C)=O)cc1 [PHENACETIN]
[1]
  Vmax/Km: 5.7 uL/min/U
[2]
  CLH: 1.1 µL/min/mg
[3]
  microsomal CLint at up to 4000 µM: 4 µL/min/mg
[4]
  CL: 0.2 µL/min/mg
[5]
  CL: 0.4 µL/min/mg
[6]
  microsomal CLint at up to 4000 µM: 0.2 µL/min/mg
[7]
  microsomal CLint at up to 4000 µM: 0.1 µL/min/mg
[8]
  microsomal CLint at up to 4000 µM: 0.1 µL/min/mg
[9]
  microsomal CLint at up to 4000 µM: 0.1 µL/min/mg
[10]
  microsomal CLint at up to 4000 µM: 1.3 µL/min/mg
[11]
  microsomal CLint at up to 4000 µM: 0.1 µL/min/mg
[12]
  microsomal CLint at up to 4000 µM: 0.4 µL/min/mg
[13]
  Vmax/Km: 3.5 uL/min/U
[14]
  Vmax/Km: 2.2 uL/min/U

## CO[C@H]1/C=C/O[C@@]2(C)Oc3c(C)c(O)c4c(O)c(c(/C=N/N5CCN(C)CC5)c(O)c4c3C2=O)NC(=O)/C(C)=C\C=C\[C@H](C)[C@H](O)[C@@H](C)[C@@H](O)[C@@H](C)[C@H](OC(C)=O)[C@@H]1C [RIFAMPIN]
[15]
  microsomal CLint at up to 1000 µM: 0.7 µL/min/mg
[16]
  microsomal CLint at up to 1000 µM: 0.7 µL/min/mg
[17]
  microsomal CLint at up to 1000 µM: 0.2 µL/min/mg
[18]
  Ki: 300 µM
[19]
  Ki: 200 µM
[20]
  Ki: 700 µM

B1: Arylacetamide deacetylase (Homo sapiens) (protein)
chain: T2 sequence (P22760 whole entry)
[21]
  Km: 7.4 mM
  Vmax: 0.0008 µmol/min/mg
[22]
  Km: 1.8 mM
[23]
  Km: 0.2 mM
[24]
  Km: 3.3 mM
  Vmax: 0.0036 µmol/min/mg
[25]
  Km: 0.4 mM
  Vmax: 0.000273 µmol/min/mg
[26]
  Km: 2.5 mM
  Vmax: 0.01 µmol/min/mg
[27]
  Km: 0.3 mM
  Vmax: 0.000212 µmol/min/mg
[28]
  Km: 2.3 mM
  Vmax: 0.0004 µmol/min/mg

B2: Arylacetamide deacetylase (Mus musculus) (protein)
chain: T1 sequence (Q99PG0 whole entry)
[29]
  Km: 2.9 mM
  Vmax: 0.0001 µmol/min/mg
[30]
  Km: 1.6 mM
[31]
  Km: 9.8 mM
  Vmax: 0.0171 µmol/min/mg
[32]
  Km: 11.2 mM
  Vmax: 0.0014 µmol/min/mg
[33]
  Km: 7.1 mM
  Vmax: 0.0029 µmol/min/mg

B3: Arylacetamide deacetylase (Rattus norvegicus) (protein)
chain: T3 sequence (Q9QZH8 whole entry)
[34]
  Km: 5.8 mM
[35]
  Km: 29.8 mM
  Vmax: 0.0059 µmol/min/mg
[36]
  Km: 4.6 mM
  Vmax: 0.0003 µmol/min/mg
[37]
  Km: 9.3 mM
  Vmax: 0.0006 µmol/min/mg
[38]
  Km: 5.3 mM
  Vmax: 0.0001 µmol/min/mg
